From ChEMBL document CHEMBL1811876 (J Med Chem, 2011)
Active and inactive are the calls of the source.

Experiments:
[1] = test system: A549; assay: Anticancer activity against human A549 cells after 72 hrs by sulforhodamine B assay; type: functional; settings: A549, 72 h
[2] = test system: DU-145; assay: Anticancer activity against human DU145 cells after 72 hrs by sulforhodamine B assay; type: functional; settings: DU-145, 72 h
[3] = test system: KB; assay: Anticancer activity against human KB cells after 72 hrs by sulforhodamine B assay; type: functional
[4] = test system: HCT-8; assay: Anticancer activity against human HCT8 cells after 72 hrs by sulforhodamine B assay; type: functional; settings: HCT-8, 72 h
[5] = (§1) Upregulation of Cdt1 expression in human CL1-5 cells at 0.01 ug/mL by RT-PCR analysis after 24 to 48 hrs by Western blot; type: functional, cell-based
Summary of the method: (§2)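 CL1-5 cells were exposed to the test agent for 24 and 48 h. Cdt1 and CDC6 protein levels were then assessed by Western blot.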

[6] = as §1; type: functional, cell-based; summary of the method: as §2; remark: listed apart in the source
[7] = Upregulation of Cdt1 expression in human CL1-5 cells at 0.01 ug/mL by RT-PCR analysis after 24 to 48 hrs; type: functional, cell-based
[8] = Upregulation of CDC6 expression in human CL1-5 cells at 0.01 ug/mL by RT-PCR analysis after 24 to 48 hrs; type: functional, cell-based
[9] = test system: HT-29; assay: Anticancer activity against human HT-29 cells xenografted in athymic nude mouse assessed as median time to end point at 20 mg/kg, iv qd for 29 days; type: functional
Summary of the method: (§3)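 Male athymic nude mice carrying human HT-29 colorectal adenocarcinoma xenografts, with a vehicle-treated control group. Dosing was 20 mg/kg given either i.v. once daily (qd) to the end of the study or i.v./i.p. twice daily (bid) to the end. Read-outs were median time to endpoint (TTE), maximum group body weight loss and treatment-related deaths. Significance threshold was P < 0.05.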

[10] = Toxicity against athymic nude mouse xenografted with human HT-29 cells assessed as mortality at 20 mg/kg, iv qd measured on day 12; type: organism-based; set-up: dose 20 mg/kg, route intravenous; settings: in vivo, read-out: Activity; summary of the method: as §3
[11] = Toxicity against athymic nude mouse xenografted with human HT-29 cells assessed as mortality at 20 mg/kg, iv bid measured on day 19; type: organism-based; set-up: dose 20 mg/kg, route intravenous; settings: in vivo, read-out: Activity; summary of the method: as §3
[12] = test system: HT-29; assay: Anticancer activity against human HT-29 cells xenografted in athymic nude mouse assessed as median time to end point at 20 mg/kg, iv bid for 29 days; type: functional
Summary of the method: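 Male athymic nude mice bearing HT-29 human colorectal adenocarcinoma xenografts. Drug dosed i.v./i.p. at 20 mg/kg twice daily (bid) to end of study. A vehicle-treated group served as control. The read-out was median time to endpoint (TTE) per group, with maximum group body weight loss and treatment-related deaths tracked. Significance was judged at P < 0.05.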

[13] = test system: HT-29; assay: Anticancer activity against human HT-29 cells xenografted in athymic nude mouse assessed as median time to end point at 20 mg/kg, ip bid for 29 days; type: functional; settings: route intraperitoneal; summary of the method: as §3
[14] = test system: HUVEC; assay: Toxicity against HUVEC; type: cell-based; settings: human

Work on `COc1ccc2c3c(c4cc(OC)c(OC)cc4c2c1)C[C@H]1COCCN1C3` yielded a GI50 [1] of 23 nM, a GI50 [2] of 67 nM and a GI50 [3] of 37 nM. For the same molecule, the GI50 [4] was 9 nM, the Activity [5] was “inactive” and the Activity [6] was “inactive”. For the same molecule, the Activity [7] was “inactive”, the Activity [8] was “inactive” and the Time [9] was 21.3 days. The mortality [10] was 1.1%, the mortality [11] was 7.2% and the Time [12] was 20.9 days. The Time [13] was 20.9 days and the GI50 [14] was 320 nM.
